Reference: article PMC2774482 (Basic & Clinical Pharmacology & Toxicology, 2009)
Counter-ions that a name gives are not always drawn.

Legend:
Caco-2 cell monolayers [1] = experiment: Bidirectional transepithelial transport across Caco-2 cell monolayers; assay type: in vitro ADME, human; conditions: for increase of the efflux (B–A): physiological pH 7.4/7.4
pKa / ionisation = assay type: physicochemical; conditions: at both pH 6.8 and 7.4
Caco-2 cell monolayers [2] = experiment: Paracellular transport of [^3H]-mannitol across Caco-2 monolayers; assay type: in vitro ADME, human; conditions: apical to basolateral (A-B), over 3 hr
Method in brief: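 Caco-2 TC7 cells (passages 40–55) seeded at 65,000 cells/cm2 on 0.4 µm polycarbonate Transwell inserts and used 20–21 days post-seeding. [3H]-mannitol (0.5 µCi/ml) serves as the paracellular marker for tight-junction integrity. Apical-to-basolateral permeability is followed over 3 hr, with basolateral samples taken at several times and counted by liquid scintillation.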

[3] = Bidirectional transepithelial transport across Caco-2 cell monolayers; assay type: in vitro ADME, human; conditions: human, rhodamine 123 5 µM, pH 6.8/7.4, control (no inhibitor)
P-gp = experiment: as above; assay type: in vitro ADME, human; conditions: human, Caco-2, pH 6.8, with cyclosporine A 10 µM, rhodamine 123 5 µM, pH 6.8/7.4, + cyclosporine A 10 µM
[4] = 1 µM, pH 6.8/7.4, + 10 µM Cyclosporine A
[5] = 1 µM, pH 7.4/7.4, + 4 µM GF120918
[6] = 1 µM, pH 7.4/7.4, + 10 µM Cyclosporine A
[7] = 1 µM, pH 7.4/7.4, no inhibitor, control of GF120918 experiment (Table 2)
[8] = 10 µM, pH 6.8/7.4, + 10 µM Cyclosporine A
[9] = 10 µM, pH 6.8/7.4, no inhibitor
[10] = 10 µM, pH 7.4/7.4, + 10 µM Cyclosporine A
[11] = 10 µM, pH 7.4/7.4, no inhibitor
[12] = 50 µM, pH 6.8/7.4, + 10 µM Cyclosporine A
[13] = 50 µM, pH 6.8/7.4, no inhibitor
[14] = 50 µM, pH 7.4/7.4, + 10 µM Cyclosporine A
[15] = 50 µM, pH 7.4/7.4, no inhibitor
[16] = 100 µM, pH 6.8/7.4, + 10 µM Cyclosporine A
[17] = 100 µM, pH 6.8/7.4, no inhibitor
[18] = 100 µM, pH 7.4/7.4, + 10 µM Cyclosporine A
[19] = 100 µM, pH 7.4/7.4, no inhibitor
[20] = in the presence of cyclosporine A

With `COc1cccc(C2(O)CCCCC2CN(C)C)c1` (single isomer, unassigned; (-)) [(−)-TMD, (−)-tramadol] the “Papp (A – B)” value (Caco-2 cell monolayers [1]; [4]) was 18.7 ± 1.1 (cm/sec.) (10^−6), the “Papp (B – A)” value (Caco-2 cell monolayers [1]; [4]) was 36.0 ± 0.3 (cm/sec.) (10^−6) and the “Papp (A – B)” value (Caco-2 cell monolayers [1]; 1 µM, pH 6.8/7.4, no inhibitor) was 16.7 ± 0.5 (cm/sec.) (10^−6). For the same compound, the “Papp (B – A)” value (Caco-2 cell monolayers [1]; 1 µM, pH 6.8/7.4, no inhibitor) was 32.2 ± 0.5 (cm/sec.) (10^−6), the “Papp (A – B)” value (Caco-2 cell monolayers [1]; [5]) was 44.8 ± 4.0 (cm/sec.) (10^−6) and the “Papp (B – A)” value (Caco-2 cell monolayers [1]; [5]) was 61.3 ± 2.8 (cm/sec.) (10^−6). The “Papp (A – B)” value (Caco-2 cell monolayers [1]; [6]) was 29.2 ± 1.1 (cm/sec.) (10^−6), the “Papp (B – A)” value (Caco-2 cell monolayers [1]; [6]) was 34.2 ± 0.8 (cm/sec.) (10^−6) and the “Papp (A – B)” value (Caco-2 cell monolayers [1]; 1 µM, pH 7.4/7.4, no inhibitor) was 31.0 ± 1.9 (cm/sec.) (10^−6). The “Papp (B – A)” value (Caco-2 cell monolayers [1]; 1 µM, pH 7.4/7.4, no inhibitor) was 30.8 ± 1.8 (cm/sec.) (10^−6), the “Papp (A – B)” value (Caco-2 cell monolayers [1]; [7]) was 43.8 ± 5.8 (cm/sec.) (10^−6) and the “Papp (B – A)” value (Caco-2 cell monolayers [1]; [7]) was 51.1 ± 1.9 (cm/sec.) (10^−6). For the same compound, the “Papp (A – B)” value (Caco-2 cell monolayers [1]; [8]) was 10.2 ± 1.0 (cm/sec.) (10^−6), the “Papp (B – A)” value (Caco-2 cell monolayers [1]; [8]) was 28.9 ± 0.5 (cm/sec.) (10^−6) and the “Papp (A – B)” value (Caco-2 cell monolayers [1]; [9]) was 11.0 ± 0.5 (cm/sec.) (10^−6). For the same compound, the “Papp (B – A)” value (Caco-2 cell monolayers [1]; [9]) was 26.9 ± 0.5 (cm/sec.) (10^−6), the “Papp (A – B)” value (Caco-2 cell monolayers [1]; [10]) was 29.9 ± 1.5 (cm/sec.) (10^−6) and the “Papp (B – A)” value (Caco-2 cell monolayers [1]; [10]) was 39.0 ± 0.6 (cm/sec.) (10^−6). For the same compound, the “Papp (A – B)” value (Caco-2 cell monolayers [1]; [11]) was 33.5 ± 2.2 (cm/sec.) (10^−6), the “Papp (B – A)” value (Caco-2 cell monolayers [1]; [11]) was 37.2 ± 0.4 (cm/sec.) (10^−6) and the “Papp (A – B)” value (Caco-2 cell monolayers [1]; [12]) was 9.4 ± 0.6 (cm/sec.) (10^−6). The “Papp (B – A)” value (Caco-2 cell monolayers [1]; [12]) was 31.2 ± 0.8 (cm/sec.) (10^−6), the “Papp (A – B)” value (Caco-2 cell monolayers [1]; [13]) was 10.3 ± 0.5 (cm/sec.) (10^−6) and the “Papp (B – A)” value (Caco-2 cell monolayers [1]; [13]) was 25.4 ± 2.3 (cm/sec.) (10^−6). The “Papp (A – B)” value (Caco-2 cell monolayers [1]; [14]) was 50.9 ± 1.7 (cm/sec.) (10^−6), the “Papp (B – A)” value (Caco-2 cell monolayers [1]; [14]) was 68.9 ± 0.4 (cm/sec.) (10^−6) and the “Papp (A – B)” value (Caco-2 cell monolayers [1]; [15]) was 52.9 ± 1.0 (cm/sec.) (10^−6). The “Papp (B – A)” value (Caco-2 cell monolayers [1]; [15]) was 63.4 ± 3.8 (cm/sec.) (10^−6), the “Papp (A – B)” value (Caco-2 cell monolayers [1]; [16]) was 21.7 ± 2.0 (cm/sec.) (10^−6) and the “Papp (B – A)” value (Caco-2 cell monolayers [1]; [16]) was 62.5 ± 2.0 (cm/sec.) (10^−6). For the same compound, the “Papp (A – B)” value (Caco-2 cell monolayers [1]; [17]) was 22.4 ± 1.8 (cm/sec.) (10^−6), the “Papp (B – A)” value (Caco-2 cell monolayers [1]; [17]) was 61.3 ± 1.0 (cm/sec.) (10^−6) and the “Papp (A – B)” value (Caco-2 cell monolayers [1]; [18]) was 37.3 ± 1.0 (cm/sec.) (10^−6). The “Papp (B – A)” value (Caco-2 cell monolayers [1]; [18]) was 67.7 ± 1.5 (cm/sec.) (10^−6), the “Papp (A – B)” value (Caco-2 cell monolayers [1]; [19]) was 41.1 ± 2.9 (cm/sec.) (10^−6) and the “Papp (B – A)” value (Caco-2 cell monolayers [1]; [19]) was 64.3 ± 3.4 (cm/sec.) (10^−6). For the same compound, the “increase of the efflux (B–A)” value (Caco-2 cell monolayers [1]; GF120918, 1 µM) was 17% and the “increase of the efflux (B–A)” value (Caco-2 cell monolayers [1]; [20]) was “up to 10%”.

In the case of `COc1cccc(C2(O)CCCCC2CN(C)C)c1` (centres unmarked) [TMD, Tramadol hydrochloride], the “ionised (protonated) form” value (pKa / ionisation) is reported as 100%.

In the case of `COc1cccc(C2(O)CCCCC2CN(C)C)c1` (single isomer, unassigned; (+)) [(+)-TMD, (+)-tramadol], the “Papp (A – B)” value (Caco-2 cell monolayers [1]; [4]) is reported as 15.6 ± 1.2 (cm/sec.) (10^−6), the “Papp (B – A)” value (Caco-2 cell monolayers [1]; [4]) is reported as 34.0 ± 0.7 (cm/sec.) (10^−6) and the “Papp (A – B)” value (Caco-2 cell monolayers [1]; 1 µM, pH 6.8/7.4, no inhibitor) is reported as 14.1 ± 0.8 (cm/sec.) (10^−6). The “Papp (B – A)” value (Caco-2 cell monolayers [1]; 1 µM, pH 6.8/7.4, no inhibitor) was 31.1 ± 0.8 (cm/sec.) (10^−6), the “Papp (A – B)” value (Caco-2 cell monolayers [1]; [5]) was 45.8 ± 3.7 (cm/sec.) (10^−6) and the “Papp (B – A)” value (Caco-2 cell monolayers [1]; [5]) was 60.6 ± 2.1 (cm/sec.) (10^−6). The “Papp (A – B)” value (Caco-2 cell monolayers [1]; [6]) was 26.2 ± 3.4 (cm/sec.) (10^−6), the “Papp (B – A)” value (Caco-2 cell monolayers [1]; [6]) was 34.6 ± 0.8 (cm/sec.) (10^−6) and the “Papp (A – B)” value (Caco-2 cell monolayers [1]; 1 µM, pH 7.4/7.4, no inhibitor) was 28.1 ± 0.5 (cm/sec.) (10^−6). For the same compound, the “Papp (B – A)” value (Caco-2 cell monolayers [1]; 1 µM, pH 7.4/7.4, no inhibitor) was 31.5 ± 1.3 (cm/sec.) (10^−6), the “Papp (A – B)” value (Caco-2 cell monolayers [1]; [7]) was 42.6 ± 6.2 (cm/sec.) (10^−6) and the “Papp (B – A)” value (Caco-2 cell monolayers [1]; [7]) was 52.3 ± 2.9 (cm/sec.) (10^−6). The “Papp (A – B)” value (Caco-2 cell monolayers [1]; [8]) was 9.6 ± 1.1 (cm/sec.) (10^−6), the “Papp (B – A)” value (Caco-2 cell monolayers [1]; [8]) was 28.8 ± 0.6 (cm/sec.) (10^−6) and the “Papp (A – B)” value (Caco-2 cell monolayers [1]; [9]) was 11.0 ± 0.7 (cm/sec.) (10^−6). For the same compound, the “Papp (B – A)” value (Caco-2 cell monolayers [1]; [9]) was 26.9 ± 0.5 (cm/sec.) (10^−6), the “Papp (A – B)” value (Caco-2 cell monolayers [1]; [10]) was 30.2 ± 2.1 (cm/sec.) (10^−6) and the “Papp (B – A)” value (Caco-2 cell monolayers [1]; [10]) was 39.4 ± 0.8 (cm/sec.) (10^−6). The “Papp (A – B)” value (Caco-2 cell monolayers [1]; [11]) was 33.5 ± 1.4 (cm/sec.) (10^−6), the “Papp (B – A)” value (Caco-2 cell monolayers [1]; [11]) was 38.8 ± 1.6 (cm/sec.) (10^−6) and the “Papp (A – B)” value (Caco-2 cell monolayers [1]; [12]) was 9.3 ± 0.6 (cm/sec.) (10^−6). The “Papp (B – A)” value (Caco-2 cell monolayers [1]; [12]) was 31.2 ± 0.7 (cm/sec.) (10^−6), the “Papp (A – B)” value (Caco-2 cell monolayers [1]; [13]) was 10.3 ± 0.5 (cm/sec.) (10^−6) and the “Papp (B – A)” value (Caco-2 cell monolayers [1]; [13]) was 25.6 ± 2.3 (cm/sec.) (10^−6). For the same compound, the “Papp (A – B)” value (Caco-2 cell monolayers [1]; [14]) was 49.9 ± 2.5 (cm/sec.) (10^−6), the “Papp (B – A)” value (Caco-2 cell monolayers [1]; [14]) was 69.6 ± 0.7 (cm/sec.) (10^−6) and the “Papp (A – B)” value (Caco-2 cell monolayers [1]; [15]) was 52.5 ± 1.1 (cm/sec.) (10^−6). The “Papp (B – A)” value (Caco-2 cell monolayers [1]; [15]) was 65.3 ± 1.0 (cm/sec.) (10^−6), the “Papp (A – B)” value (Caco-2 cell monolayers [1]; [16]) was 21.7 ± 1.9 (cm/sec.) (10^−6) and the “Papp (B – A)” value (Caco-2 cell monolayers [1]; [16]) was 61.7 ± 2.0 (cm/sec.) (10^−6). For the same compound, the “Papp (A – B)” value (Caco-2 cell monolayers [1]; [17]) was 22.6 ± 1.9 (cm/sec.) (10^−6), the “Papp (B – A)” value (Caco-2 cell monolayers [1]; [17]) was 60.9 ± 1.3 (cm/sec.) (10^−6) and the “Papp (A – B)” value (Caco-2 cell monolayers [1]; [18]) was 39.1 ± 1.5 (cm/sec.) (10^−6). For the same compound, the “Papp (B – A)” value (Caco-2 cell monolayers [1]; [18]) was 68.2 ± 0.9 (cm/sec.) (10^−6), the “Papp (A – B)” value (Caco-2 cell monolayers [1]; [19]) was 41.7 ± 3.6 (cm/sec.) (10^−6) and the “Papp (B – A)” value (Caco-2 cell monolayers [1]; [19]) was 66.9 ± 0.4 (cm/sec.) (10^−6). The “increase of the efflux (B–A)” value (Caco-2 cell monolayers [1]; GF120918, 1 µM) was 17% and the “increase of the efflux (B–A)” value (Caco-2 cell monolayers [1]; [20]) was “up to 10%”.

In the case of `OC[C@@H](O)[C@@H](O)[C@H](O)[C@H](O)CO` [[^3H]-mannitol], the transport rate (Caco-2 cell monolayers [2]) is reported as less than 1 % per hr.

Compound `COC(=O)c1ccccc1-c1c2ccc(=N)cc-2oc2cc(N)ccc12` [rhodamine 123] has a Papp A→B at 3 h, 5 µM ([3]; Caco-2, pH 6.8, Papp(A–B)) of 4.8 ± 0.2 ×10⁻⁶ cm/s, a Papp B→A at 3 hr, 5 µM ([3]; Caco-2, pH 6.8, Papp(B–A)) of 6.4 ± 0.7 ×10⁻⁶ cm/s and a Papp A→B at 3 h, 5 µM (P-gp; Papp(A–B)) of 7.8 ± 0.3 ×10⁻⁶ cm/s. The Papp B→A at 3 hr, 5 µM (P-gp; Papp(B–A)) was 1.2 ± 0.3 ×10⁻⁶ cm/s and the “decrease of secretory transport” value (Caco-2 cell monolayers [1]; in the presence of the P-gp inhibitor cyclosporine A) was 80%.
